Hsp70 activator: Hsp70 transcriptional activation, primary screen; 0.04% of 200,000 active; HeLa Hsp70 promoter luciferase reporter, luminescence; scaled: vehicle 0, proteasome-inhibitor control 100%; activation, % at 10 µM;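 active = activation above the mean across all tested compounds plus 3 SD, cutoff set per campaign, cut at about 5.5% in these data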;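 also: 100% = MG132 at 30 µM as the positive control and 0% = DMSO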
L major viab: Leishmania major promastigote growth inhibition. Leishmania major promastigotes, resazurin fluorescence viability. inhibition, % at 10 µM. 9% of 200,000 active; in the data active = inhibition above about 50%;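 also: promastigotes grown with compound for 44 hours at 28 °C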
HSF-1 act: increases HSF-1 driven luciferase reporter signal. NIH3T3-HGL HSF-1 luciferase reporter, MG132, 8 h; 100% = twice DMSO control signal. activation, % at 9 µM. 1.7% of 300,000 active;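 active = mean replicate activation of at least 50% with a set share of replicates each reaching 50%; inconclusive = only one of those two conditions met; inactive = mean below 50% and too few replicates reaching it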;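 also: 0% = median of the neutral control wells and 100% = twice that signal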
T cruzi inh: T. cruzi replication inhibition; AID 1885; inhibition, % (no concentration beside the values); 1.4% of 300,000 active; T. cruzi beta-gal in NIH3T3, luminescence, 90 h;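 active = mean inhibition across valid replicates above about 55%, limit read from the data; inconclusive = mean below that limit but half or more replicates reach it; inactive = mean below it, under half of replicates reach it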;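 also: signal also drops with host cell toxicity which is not excluded here; 0% = plate median of DMSO wells and 100% = zero luminescence signal; higher percent means less beta-gal luminescence so fewer parasites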
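Test system: β-gal T. cruzi (Tulahuen C4) inside NIH/3T3 cells / Quantity: 5,000 cells/well / Measured by: luminescence from GalScreen with 0.05% NP40, read after 60 min / Medium: DMEM plus 2% FBS / Measure: parasite load inhibition, % / Reagent: Tulahuen C4 trypomastigotes, 5000/well / Schedule: co-culture of at least 90 h after 3 h attachment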
HSF1 inhib: HSF1 inhibition; NIH3T3-HGL HSE-luciferase, MG132-induced, luminescence 8 h; hits give low values; activity change, negative = inhibition, % at 7.5 µM (by protocol); 0.77% of 300,000 active; AID 2098;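 active = more than half of replicate wells show activity change below -50%, luminescence cut by over half; inconclusive = some wells, but at most half, below -50%; inactive = no replicate well below -50%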;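 also: luciferase reports HSF-1 transcriptional activity via heat shock element; 0% = median of DMSO wells and -100% = zero luminescence signal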
Active calls of the source: *; u = inconclusive; x = no result shown. The entries come from a sample that favours hits as a whole.

SMILES | Hsp70 activator | L major viab | HSF-1 act | T cruzi inh | HSF1 inhib
CC(C)(C)C(=O)/C=c1\[nH]c(=O)/c(=C\c2ccc(C#N)cc2)s1 | 0 | 60* | 7 | 5 | 3
COc1ccc(Cl)cc1NS(=O)(=O)N1CCOCC1 | x | x | 15 | -9 | 4
O=C(c1cc(COc2ccccc2)on1)N1CCCC(CN2CCOCC2)C1 (stereo not given) | x | x | 11 | -8 | 7
CCCCC(=O)NC(c1ccccc1)c1ccc2cccnc2c1O (stereo not given) | x | x | -53 | 57* | -42
O=C(COC(=O)C(Cc1ccccc1)NC(=O)c1ccc(Cl)cc1)c1ccc(Cl)cc1 (stereo not given) | 0 | 54* | 10 | -18 | 0
O=C(NCC(c1ccco1)N1CCN(c2ccc(F)cc2)CC1)C1CCCCC1 (stereo not given) | x | x | 3 | 11 | -2
CCN(CC)C(=S)SCC(=O)Nc1nc(=O)c2ccccc2s1 | 0 | -1 | -75 | u | -70*
S=C(NCc1ccc(Cl)cc1)NC1CCN(Cc2ccccc2)CC1 | 0 | 80* | 7 | 60* | 2
N/C(=N\OC(=O)c1ccc2ccccc2c1)c1ccccn1 | 0 | -3 | -89 | 13 | -85*
OC(COCC1COc2ccccc2O1)CN1CCN(c2ccccn2)CC1 (stereo not given) | 0 | 70* | 7 | 6 | -9
NC(=S)N/N=C/c1ccc(-c2cc(Cl)c(Cl)cc2Cl)o1 | 0 | 78* | 14 | 64* | 4
COc1c(O)cnn(-c2ccccc2)c1=O | x | x | -6 | -3 | 6
CC(=O)Nc1ccc(NC(=O)c2c(C)c(-c3ccccc3)nc3ccccc23)cc1 | x | x | 10 | 10 | 8
COc1cccc2oc3cc(C#CC4(O)CCCCC4)ccc3c(=O)c12 | x | x | -21 | 49 | -9
CCc1cccc(C)c1NC(=O)CO/N=C(\N)CC(=O)NC1CCCCC1 | 0 | -7 | 7 | -11 | -3
COc1ccc(C2CC(=O)c3sc(NC(C)=O)nc3C2)cc1 (stereo not given) | 0 | -4 | -4 | -11 | -8
Cc1c(/C=N\NC(=O)C2COc3ccccc3O2)c2ccccc2n1C (stereo not given) | 0 | -2 | -18 | 2 | -19
CCN(CC)S(=O)(=O)c1cccc(NC(=S)NC(=O)/C=C/c2ccc(S(=O)(=O)N3CCOCC3)cc2)c1 | 0 | 80* | 16 | 10 | 11
COc1cc2c(cc1NC(=O)COc1ccccc1OC)oc1ccccc12 | 0 | -3 | -18 | 7 | -17
O=C(C1=C[C@H](c2ccc(Br)cc2)C[C@H](OCCCCO)O1)N1CCN(Cc2ccccc2)CC1 | 0 | 17 | 31 | 56* | 2
Brc1ccc(CN2CCN(c3ccccc3)CC2)o1 | x | x | 6 | -8 | -7
COc1ccc(CCN2CC(C(=O)NCc3cc(C)on3)CCC2=O)cc1 (stereo not given) | x | x | 74* | -4 | 30
Cc1ccc(C(=O)N/C(=C\c2ccc(-c3ccc(Cl)cc3)o2)C(=O)NCCCN(C)C)cc1 | 0 | 101* | 0 | 56* | -5
CCOC(=O)Cn1nnnc1CN(Cc1ccc(OC)cc1)Cc1cc2cc(CC)ccc2[nH]c1=O | 0 | 17 | 7 | 13 | -8
Cc1cccc(OCC(O)Cn2c(N3CCCCC3)nc3c2c(=O)n(C)c(=O)n3C)c1 (stereo not given) | x | x | 1 | 1 | -8
SMILES | Hsp70 activator | L major viab | HSF-1 act | T cruzi inh | HSF1 inhib
NC(=O)c1c(NC(=O)c2ccccc2F)sc2c1CCCC2 | x | x | 75* | 5 | 39
N/C(=N\OC(=O)c1ccc([N+](=O)[O-])cc1Cl)c1ccccn1 | x | x | -16 | 39 | -10
COc1ccc(NC(=S)N(CCc2c(C)[nH]c3ccccc23)Cc2cccnc2)cc1 | 0 | 100* | -15 | 37 | 1
CC(C)N1CCc2c(sc(NC(=O)c3ccc([N+](=O)[O-])o3)c2C(N)=O)C1 | x | x | 110* | 20 | 64
C/C=N\NC(=O)COc1cc(C)ccc1C | 0 | -6 | 0 | -10 | -1
CS(=O)(=O)N1CCCC(C(=O)NCCN2CCC(Cc3ccccc3)CC2)C1 (stereo not given) | 1 | 89* | 2 | 25 | -9
Cc1ccc(O)c(C(=O)c2cnc3c(c2)CN(C)C(=O)N3)c1 | 0 | 47 | 73* | -61 | 61
Cc1cc(Br)cc2c(C(=O)Nc3c(C)n(C)n(-c4ccccc4)c3=O)cc(-c3cccs3)nc12 | 0 | 69* | -15 | 40 | -15
Cc1cc(C(=O)CSc2nnc(-c3cccs3)o2)c(C)n1-c1ccccc1 | 0 | 0 | -76 | 21 | -73*
CC1CN(C(=O)c2ccccc2)C(=Nc2cccc(S(=O)(=O)N(C)C)c2)S1 (stereo not given) | 0 | 83* | 3 | -22 | -2
CC(C)(C)OC(=O)N1CCC(CC2CC(c3cccc(Br)c3)=NO2)(C(=O)O)CC1 (stereo not given) | x | x | 0 | -3 | 2
CN(C)S(=O)(=O)c1ccc(NC(=O)CNc2cc(S(=O)(=O)N3CCCC3)ccc2OCC(F)(F)F)cc1 | 0 | 1 | 32 | 3 | 2
CCN(CC)CCNC(=O)c1c(O)c2cc(OC)c(OC)cc2[nH]c1=O | 0 | 79* | -10 | -1 | -2
O=C(Nc1cccc(-c2cnc3ccccc3n2)c1)C1CC(=O)N(c2ccccc2)C1 (stereo not given) | x | x | 2 | 21 | 16
COc1ccc(CC(=O)Nc2cccc(/C(C)=N/NC(=O)C3(C)CC3(Br)Br)c2)cc1 (stereo not given) | x | x | 6 | 8 | -3
CCOC(=O)C1CCN(C(=O)CCC(=O)NCCc2ccc(Cl)cc2)CC1 | x | x | -7 | 8 | -1
Cc1cc(C)n(CC(O)COc2ccc(Cl)cc2Cl)n1 (stereo not given) | x | x | 64* | -1 | 46
Cc1ccc(OC(=O)CCC(=O)Nc2ccc(C)c(C)c2)cc1 | x | x | 4 | 13 | 1
COCc1[nH]nc2c1C(c1ccc(OC)c(OC)c1)C(C#N)=C(N)O2 (stereo not given) | 0 | 4 | 0 | -6 | 3
Cc1nn(-c2ccccc2)c(N)c1C(c1ccccc1)c1c(C)nn(-c2ccccc2)c1N | 0 | 10 | 79* | 15 | 63
O=C(CCN1CCCC1Cc1ccccc1)c1ccc2c(c1)OCCO2 (stereo not given) | -1 | 100* | 7 | 39 | -5
N#CCCN(C(=O)COC(=O)c1ccc(CNS(=O)(=O)c2ccc(F)c(Cl)c2)cc1)c1ccc(F)cc1 | 0 | 97* | 14 | -5 | 6
Cc1cc(C)cc(NC(=O)CCNS(=O)(=O)c2cc(Br)cnc2N)c1 | x | x | 2 | 14 | -1
N/C(=N\OC(=O)c1ccc(=O)n(Cc2ccccc2)c1)c1ccccn1 | 0 | 2 | 10 | -6 | 4
COc1ccc(-c2csc(N3CCSCC3)n2)cc1 | x | x | -1 | -12 | 7
SMILES | Hsp70 activator | L major viab | HSF-1 act | T cruzi inh | HSF1 inhib
CCc1cc2c(=O)c(-c3ccc4c(c3)OCCO4)coc2cc1OS(C)(=O)=O | 0 | 15 | 56* | 39 | 28
CCc1c(C)c(C#N)c2nc3ccccc3n2c1N(C)C | 0 | 16 | x | x | x
COCCn1c(-c2cccc([N+](=O)[O-])c2)nc2c1c(=O)[nH]c(=O)n2Cc1ccccc1 | -1 | 84* | 22 | 15 | 13
CN1CCN(NC(=O)NC2CCCCC2)CC1 | x | x | -5 | 6 | -7
CCOC(=O)c1c(-c2ccco2)csc1NC(=O)COC(=O)c1cnc(C)cn1 | x | x | 6 | -4 | 2
CN1CCN(S(=O)(=O)c2ccc(Cc3ccc(S(=O)(=O)N4CCN(C)CC4)cc3)cc2)CC1 | 0 | 65* | -11 | 1 | -9
O=C(NC1=NCCS1)c1sc2ccccc2c1Cl | 0 | -1 | 50 | 6 | 20
